Insulin prom act – activators of insulin promoter-driven GFP, primary screen, imaging, TRM-6 cells, eGFP reporter, cell count. plate-scaled: unstimulated 0, stimulated control 100. activation, % at 2 µM. 130,000 tested, 0.81% active;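 active means activation at 2 µM above a set limit, confirmed on inspection of the cell images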;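 further: share of cells whose green reporter signal exceeds an intensity cutoff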
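Test system: human fetal islet-derived TRM-6 cells with tamoxifen-inducible insulin promoter–eGFP reporter. Compound dosing: 2 µM final, single concentration. Incubation: tamoxifen pre-incubation 15 h overnight, then compound exposure 48 h at 37 °C. Signal: fixed-cell fluorescence microscopy, eGFP plus Hoechst.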
An asterisk follows results filed as active. Many of the other results were omitted from the sample, so hits are more common in it than they were.

SMILES | Insulin prom act
CC(C)(C)OC(=O)NNC(=O)C12CC3CC(CC(C3)C1)C2 | -9
CCOC(=O)C1CCCN(CCC(=O)Nc2cccc(F)c2)C1 (centres undefined) | -9
O=C(Nc1nnc(-c2ccccc2Cl)o1)c1ccc(S(=O)(=O)N2CCCCCC2)cc1 | 400*
CN(C)CCNC(=O)C12CC3(C)CC(C)(CC(C)(C3)C1)C2 | -5
CCOC(=O)CS(=O)(=O)c1ccccc1 | 0
Cc1ccc(C(=O)COC(=O)CCC(=O)NC2CCCCC2)cc1C | 10
COC(=O)Cn1c(=NC(=O)c2cc(OC)cc(OC)c2)sc2cc(OC)ccc21 | -3
CCC(C)NC(=O)c1n[nH]c(=O)c2ccccc12 (centres undefined) | 0
Cc1c(N)cc[n+](CC(=O)c2ccccc2)c1C | 0
CN(C)c1ccc(NC(=O)COC(=O)CCC(=O)c2ccc(F)cc2)cc1 | -3
CCn1c(NC)cc(=O)n(C)c1=O | 3
COc1cc(OC)cc(C(=O)NCCNC(=O)c2ccco2)c1 | 371
COc1cccc(/C=N/NC(=O)C(=O)N/N=C/c2cccc(OC)c2OC)c1OC | 0
CSC1=NCCN1C(=O)Cc1ccc(-c2ccccc2)cc1 | 10
COc1ccc(/C=C/c2ccc(=O)n(Cc3ccccc3)n2)cc1 | 8
CCNc1nc(Oc2ccc(=O)[nH]n2)nc(SC)n1 | -73
CCN(C(=O)CSc1nnc(Nc2ccccc2)s1)C1CCS(=O)(=O)C1 (centres undefined) | 6
CCOC(=O)N/N=C/c1c(F)c(F)c(F)c(F)c1F | -5
C(#Cc1ccccc1)C[N+]1(CC#Cc2ccccc2)CCCC1 | -5
O/N=C/c1cc(Cl)ccc1OCc1ccccc1Cl | 0
O=C(NCCCN1CCCC1=O)c1ccc2c(=O)n(-c3ccccc3F)c(=S)[nH]c2c1 | -7
COCC(C)NC(=O)NC1(C(F)(F)F)Oc2ccc(Cl)cc2O1 (centres undefined) | -71
CCc1c(C)nc(N)n2c(SCC(=O)N3CCCC(C)C3)nnc12 (centres undefined) | 182*
O=C(Cc1ccccc1)N1CCN(C(=O)c2ccco2)CC1 | 529*
COc1cc(/C=N/NC(=O)CCc2c(C)n[nH]c2C)cc(OC)c1OC | 4
SMILES | Insulin prom act
COc1ccc(S(=O)(=O)NCCc2ccc(F)cc2)cc1 | -91
Cc1cccc(OCC(O)CNC(=O)c2ccccc2C(=O)O)c1 (centres undefined) | -7
O=C(O)CC12CC3CC(C1)CC(n1ncc(NCc4ccc5c(c4)OCO5)c(Cl)c1=O)(C3)C2 | 7
O=C(Nc1ccc([N+](=O)[O-])cc1)Nc1nc(-c2ccc(Cl)s2)cs1 | -78
Cc1nn(Cc2c(F)c(F)c(F)c(F)c2F)c(C)c1NC(=O)c1c([N+](=O)[O-])c(C)nn1C | -10
COC(=O)COn1c(SC(C)C)nc2ccccc2c1=O | 7
C=CCC(C=C)[N+]1(CC(=O)OC)CCCCC1 (centres undefined) | 0
CCCCNC(=O)c1ccc(CNc2c(N3CCC(C(=O)OCC)CC3)c(=O)c2=O)cc1 | -5
CCN1/C(=C/c2ccc3cc(C)ccc3[n+]2CC)Sc2cc(C)ccc21 | 614*
CCC(CC)C(=O)Nc1cccc(/C(C)=N/NC(=O)c2ccccc2Cl)c1 | 10
O=C(CCc1[nH]c2ccccc2c1Sc1ccccc1)NCCO | 3
O=C(NNC(=O)c1ccc(F)cc1F)c1ccc2c(c1)OCO2 | -79
CC(C)CCN1C(=O)c2ccccc2C1C(=O)NCc1cccnc1 (centres undefined) | 0
O=S(=O)(c1ccc2nc(SCc3cccc(Cl)c3)[nH]c2c1)N1CCOCC1 | -2
CCN(C(=O)Cn1c(=O)n(-c2cc(OC)c(OC)c(OC)c2)c(=O)c2ccccc21)c1cccc(C)c1 | 0
CC(=O)Nc1ccccc1C(=O)C(=O)Nc1ccc(C(=O)NCC2CCCO2)cc1 (centres undefined) | 7
O=C(CSc1nc2ccccc2s1)N/N=C/c1ccc(C(=O)O)cc1 | 161*
COc1ccc2cnn(CCOc3cc(C)ccc3C(C)C)c(=O)c2c1OC | -6
CC(C)C(c1nnnn1Cc1ccc(F)cc1)N1CCN(Cc2ccc3c(c2)OCO3)CC1 (centres undefined) | 121*
CC1=NN(C(=O)c2ccccc2-n2cccc2)C(O)(C(F)(F)F)C1 (centres undefined) | -3
CCc1ccc(NC(=S)N2CCCCCCC2)cc1 | -79
CCOC(=O)c1ccccc1NC(=O)Cn1cnc2c(cnn2-c2ccc(OC)cc2)c1=O | -75
O=C(Cc1ccccc1F)OCC(=O)N1CCN(C(=O)c2ccco2)CC1 | 0
CC(=O)Nc1nc(C)nc(C)c1C(C)=O | 129*
Cc1ccc2[nH]c(C)c(CCNC(=O)C3CCCCC3C(=O)OCC(F)(F)F)c2c1 (centres undefined) | 8
SMILES | Insulin prom act
CCCCN(Cc1ccccc1)S(=O)(=O)c1cc(Br)cc2c1N(C(C)=O)C(C)C2 (centres undefined) | 0
O=C(CSc1nnnn1C1CCCC1)Nc1cccc(NC(=O)c2ccco2)c1 | 830*
CSc1nc(Oc2ccc(C)cc2)cc(C(F)(F)F)n1 | -7
O=C(CNc1ccccc1)NN=C1CCCC1 | 6
CCc1cccc(NC(=O)C2CCCN(S(=O)(=O)c3c(C)[nH]c(=O)[nH]c3=O)C2)c1 (centres undefined) | 83*
CC(=O)Nc1ccc(NC(=O)Cn2cnc3c(nnn3Cc3ccc(F)cc3)c2=O)cc1 | 0
O=C(CSc1nnc(-c2cccnc2)n1Cc1ccco1)NCc1ccc2c(c1)OCO2 | 285*
Cc1[nH]nc2ncc(C(=O)c3ccccc3O)cc12 | -80
CCOC(=O)c1cnc(SCc2cccc3ccccc23)nc1N | 0
CC(C)c1cc(NCC2CCCO2)n2c(nc3ccccc32)c1C#N (centres undefined) | 79*
N#Cc1cnn2c(N)c(-c3ccc(Cl)cc3)cnc12 | 9
C=CCN1C(=O)/C(=C/c2ccc(N(C)C)cc2)S/C1=N\c1nnc(CC)s1 | 163*
OC(CN1C2=NCCN2c2ccccc21)c1ccc(Br)cc1 (centres undefined) | -3
CC1(CCc2ccc(O)cc2)NC(=O)NC1=O (centres undefined) | -9
Cc1cc(C(=O)NCCCn2ccnc2)sc1-c1ccccc1 | 531*
CCCC(C)NC(=S)Nc1cc(C)cc(C)c1 (centres undefined) | 0
O=C(Cc1ncc(C(F)(F)F)cc1Cl)NCCc1ccccc1 | 9
O=C(c1ccc(N2C(=O)C3C4c5ccccc5C(c5ccccc54)C3C2=O)cc1)N1CCOCC1 (centres undefined) | 3
COc1cccc2cc(C(=O)N(C)C3CCN(C)CC3)c(=O)oc12 | 0
CCN1CCCc2cc(CN(CCN3CCOCC3)C(=S)Nc3ccc(OC)c(OC)c3)ccc21 | 425*
CCC(C)NS(=O)(=O)c1ccc(OCC(=O)NCc2cccnc2)cc1 (centres undefined) | -6
CC(=O)Nc1nc(-c2ccccc2)nc(C)c1C(C)=O | -3
O=C1c2ccccc2C(=O)c2c1cccc2N1CCCC1 | 0
O=[N+]([O-])c1ccc(N=Cc2ccc(Br)c([N+](=O)[O-])c2)cc1 | 0
CCOC(=O)c1cccc(NC(=O)CSc2nnc(CNc3ccc(C)cc3)n2CC)c1 | 0
O=C(CN1CCCCC1)Nc1ccc(S(=O)(=O)N2CCOCC2)cc1 | 4
COc1ccc(Nc2ccc3nnc(-c4ccc(Br)cc4)n3n2)cc1 | -2
